Most compounds without a hit are left out; they make up all but 2.1% or so of the library.
MC4R antag cAMP: blocks human MC4R cAMP signaling; hit rate 0.48% among 360,000; MC4R-expressing cells, MTII-stimulated cAMP, LANCE TR-FRET; inhibition, % at 6.5 µM; P32245;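 active = inhibition above its plate's cutoff, the mean of tested wells on that plate plus 3 SD, cut at about 29% in these data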;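 also: 0% = Melanotan II alone and 100% = Melanotan II plus saturating MCL0020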
Target sequence (P32245 whole entry, looked up): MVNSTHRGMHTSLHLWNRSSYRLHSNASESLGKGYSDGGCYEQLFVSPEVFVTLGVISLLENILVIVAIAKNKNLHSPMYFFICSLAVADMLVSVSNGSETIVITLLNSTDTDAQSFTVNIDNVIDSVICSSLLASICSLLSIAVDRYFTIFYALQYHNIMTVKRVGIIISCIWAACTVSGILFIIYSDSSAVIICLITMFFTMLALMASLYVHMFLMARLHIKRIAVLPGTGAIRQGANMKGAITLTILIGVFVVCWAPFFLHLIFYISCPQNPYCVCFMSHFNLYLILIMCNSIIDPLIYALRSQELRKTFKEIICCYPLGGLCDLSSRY
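Material: human MC4R-expressing U2OS cells. Probe or stimulus: Melanotan II challenge. Dosing: 6.5 µM single dose. Times: 30-min compound, 1-h challenge, 1-h detection, room temperature. Technique: TR-FRET with Eu-cAMP and labeled anti-cAMP, 671 nm. Replication: singlicate.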
MC4R barr agon: human MC4R agonism via beta-arrestin; P32245; U2OS MC4R beta-arrestin complementation, luminescence; percent of melanotan II response, DMSO zero; activation, % at 8.9 µM; hit rate 0.98% among 360,000;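 active = activation above a per-plate cutoff, the mean activation of sample wells on that plate plus 3 SD, cut at about 8% in these data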
F508del corr: CFTR F508del correction in bronchial cells. hit rate 0.36% among 350,000. activity (quench increase), % at 7.58 µM. AID 720511. CFBE cells, YFP halide quenching; stimulated with forskolin plus potentiator P3; % fluorescence drop versus neutral controls;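 active = mean added fluorescence quench of at least 8% versus neutral control, with both replicates also reaching 8%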;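 also: cells transiently co-express mutant CFTR-F508del with the halide-sensitive YFP; corrector assay measuring rescue of mutant channel to the surface after 24 h compound exposure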
SMARCA2 activ: SMARCA2 function activation, primary screen; activation, % at 9.1 µM; MG213 cells, MMTV-luciferase reporter, dexamethasone, overnight; hit rate 1% among 370,000; in the data active = activation above about 7.8%;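 also: 0% = vehicle wells and 100% = reference activator wells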
SMARCA2 conf: SMARCA2 activation, confirmation screen; shares compounds with SMARCA2 activ; MG213 cells, MMTV-luciferase with dexamethasone, luminescence, overnight; MG213 cells expressing E1A, Rb sequestered; DMSO wells 0%, reference activator 100%; activation, % at 9.1 µM; hit rate 30% among 3,500;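 active = activation above its plate's cutoff, the mean activation of tested wells plus 3 SD, cut at about 7.9% in these data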
VP16 Luc act: activates GAL4-VP16 luciferase, flagging SMARCA2 activator hits; activation, % at 9.1 µM; shares compounds with SMARCA2 activ; hit rate 41% among 3,500; HEK293 GAL4-VP16 pG5luc reporter, luciferase luminescence; scaled: DMSO wells 0%, SAHA wells 100%;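 active = activation above the solvent-only control well mean plus 3 SD, averaged across control plates, cut at about 5.2% in these data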
* marks the source's active call; other numbers are inactive results; . = no result given.

SMILES | MC4R antag cAMP | MC4R barr agon | F508del corr | SMARCA2 activ | SMARCA2 conf | VP16 Luc act
O=C(C[C@@H]1C=C[C@@H](NC(=O)c2cccc(F)c2)[C@@H](CO)O1)Nc1nccs1 | . | . | -0.8 | . | . | .
Cc1ccc(/C=C2/CNC/C(=C/c3ccc(C)cc3)C2=O)cc1 | 1.5 | -1.4 | -8.9 | 14.9* | -12.0 | -2.9
CCC(=O)N1[C@@H]2Cn3c(ccc(-c4ccccc4F)c3=O)[C@H]1[C@@H](C(=O)NC1CCCC1)[C@@H]2CO | . | . | -3.3 | . | . | .
O=C(O)c1ccc(C(=O)C(=O)c2ccccc2)cc1 | -1.3 | 2.1 | -2.9 | -4.7 | . | .
O=C(Nc1cccc(F)c1)c1ccc(-n2cncn2)c2ccoc12 | -1.9 | 0.1 | -1.4 | 11.7* | 8.2* | 8.7*
COc1ccc(/C(N)=N/OC(=O)c2ccco2)cc1 | 11.3 | -2.0 | -1.7 | 8.6* | 7.5 | 13.2*
Cc1cc(NC(=O)CSc2nnc(-c3ccc(O)cc3)o2)no1 | 20.5 | 2.4 | 1.3 | 1.4 | . | .
O=C(COC(=O)/C=C/c1ccccc1)NC(=O)NC1CCCCC1 | 2.4 | 6.3 | -0.7 | -0.2 | . | .
COc1ccccc1CNC(=O)C[C@H]1C[C@@H]2c3cc(NC(=O)CN(C)C)ccc3O[C@@H]2[C@H](CO)O1 | . | . | -4.5 | . | . | .
Cc1ccc(NC(=O)c2ccc3snnc3c2)cc1 | -0.1 | -1.7 | 0.4 | 9.2* | 3.2 | 12.0*
C[C@@H]1CCCCO[C@@H](CN(C)C(=O)Cc2ccccc2)[C@H](C)CN([C@H](C)CO)C(=O)c2cc(NC(=O)C3CCCCC3)ccc2O1 | . | . | 0.1 | . | . | .
CC(C)CNC(=O)c1c(N)n(/N=C/c2ccccn2)c2nc3ccccc3nc12 | 7.2 | 0.2 | . | 8.5* | -6.7 | 2.7
CC(C)N(Cc1cn(Cc2ccccc2)nn1)S(=O)(=O)c1ccc(F)cc1Br | . | . | . | 8.7* | -1.9 | 0.0
COC(=O)c1cc2c(c3c4ccccc4n(S(=O)(=O)c4ccccc4)c13)C(=O)N(C)C2 | . | . | -2.7 | -4.8 | . | .
O=C(NC(=S)Nc1ccc(NC(=O)c2cccs2)cc1)c1ccco1 | -1.0 | -0.6 | . | -0.4 | . | .
COc1ccc(S(=O)(=O)N2CCOCC2)cc1NC(=O)CCCSc1ccccc1 | 16.1 | 0.1 | 0.2 | 9.3* | -1.6 | 1.6
Cc1ccc(C)c(SCC(=O)Nc2cccc(S(=O)(=O)NC3=NCCCCC3)c2)c1 | -1.1 | 2.5 | . | -0.6 | . | .
CCc1nnc(NC(=O)c2cccc(NC(=O)C(C)C)c2)s1 | 6.6 | -2.9 | . | 8.8* | 4.2 | 5.9*
O=C(C[C@H]1C[C@@H]2c3cc(NC(=O)C4CCOCC4)ccc3O[C@@H]2[C@@H](CO)O1)NCc1ccc2c(c1)OCO2 | . | . | 1.2 | . | . | .
CCCN(C)C[C@H]1Oc2cc(C#Cc3ccccc3)ccc2S(=O)(=O)N([C@H](C)CO)C[C@@H]1C | . | . | -0.8 | . | . | .
Fc1ccc(OCc2nc3ccccc3s2)cc1 | -3.8 | -1.2 | 0.7 | 9.1* | 7.3 | 11.5*
COc1ccc(NC(=O)C2CCCN(c3ncccn3)C2)cc1 (configuration not stated) | 1.3 | -0.4 | -0.9 | 8.4* | 6.2 | 5.2*
CCS(=O)(=O)c1ccc2c(c1)N(S(C)(=O)=O)CC(C(=O)NCCOC)O2 (configuration not stated) | 3.2 | -1.7 | . | 11.6* | -0.5 | 0.8
C[C@@H]1CN([C@@H](C)CO)C(=O)Cc2cc(NC(=O)NC3CCCCC3)ccc2O[C@@H]1CN(C)S(=O)(=O)c1ccccc1 | . | . | -2.4 | . | . | .
O=C(Nc1nccs1)c1ccc(Cl)nc1 | -4.9 | -0.4 | 1.3 | 0.5 | . | .
SMILES | MC4R antag cAMP | MC4R barr agon | F508del corr | SMARCA2 activ | SMARCA2 conf | VP16 Luc act
CCSc1nnc(NC(=O)C2CCCCC2C(=O)O)s1 (configuration not stated) | 2.0 | 0.4 | . | -0.2 | . | .
O=C(NC(=S)Nc1nc(-c2ccccc2)cs1)c1cccnc1 | 12.7 | -0.7 | -0.4 | 6.3 | . | .
CC(=O)N1N=C(c2ccc(Cl)cc2)CC1c1ccco1 (configuration not stated) | 2.6 | 0.4 | 1.5 | -4.3 | . | .
CCOc1ccc(NCC(=O)N/N=C/C=C/c2ccccc2)cc1 | -2.7 | -0.9 | -4.3 | -3.6 | . | .
Cc1ccc(NC(=O)c2nc[nH]c2C(=O)NC2CCN(C(=O)OC(C)(C)C)CC2)cc1 | 7.4 | -0.2 | -2.8 | 0.0 | . | .
C[C@@H]1CCCCO[C@H](CN(C)C(=O)c2ccccc2)[C@H](C)CN([C@H](C)CO)C(=O)c2cc(NS(=O)(=O)c3cn(C)cn3)ccc2O1 | . | . | -0.3 | . | . | .
COc1ccc(C(=O)Nc2ccc3c(c2)OC[C@H](C)NC[C@@H](C)[C@H](OC)CN(C)C3=O)cc1 | . | . | 0.0 | . | . | .
Cc1onc(-c2c(F)cccc2Cl)c1C(=O)NC(=S)NC1CCS(=O)(=O)C1 (configuration not stated) | 3.2 | -0.1 | . | 15.5* | 0.1 | 0.5
CCC(=O)Nc1ccc2c(c1)C(=O)N(C)C[C@@H](OC)[C@@H](C)CN(Cc1cncnc1)[C@H](C)CO2 | . | . | -1.1 | . | . | .
O=C(Nc1cccc(Cl)c1)N[C@H]1CC[C@H](CCNC(=O)C2CC2)O[C@@H]1CO | . | . | 2.1 | . | . | .
O=C(Nc1ccc(N2CCCCCC2)cc1)c1ccccc1Cl | -7.3 | 2.6 | 6.0 | 8.0* | 5.3 | 8.0*
COc1ccc(CCNC(=O)c2coc(=O)c(Br)c2)cc1 | . | . | 0.8 | 28.5* | 12.0* | 11.2*
CO[C@@H]1CN(C)C(=O)c2ccc(NS(C)(=O)=O)cc2OC[C@H](C)N(CC2CCCCC2)C[C@@H]1C | . | . | 0.5 | . | . | .
COc1ccc(CC(N)c2csc(NC(=O)Nc3ccc(OC)cc3)n2)cc1 (configuration not stated) | 6.7 | 1.5 | 2.4 | -6.4 | . | .
COc1ccc(CSc2nnc(SCc3ccccc3)s2)cc1 | . | . | . | 8.7* | 1.1 | 2.1
Cc1ccc2cc(CCNC(=O)c3cccs3)c(=O)[nH]c2c1 | 5.5 | -0.8 | -1.2 | 8.1* | 6.0 | 8.3*
CC(NC(=O)CCSCc1ccccc1F)c1ccccc1 (configuration not stated) | 12.1 | -2.4 | -0.8 | 12.4* | 3.2 | 3.7
COc1ccc(NC2c3ccccc3C(=O)N2c2ccccn2)cc1Cl (configuration not stated) | 5.1 | -1.6 | 1.4 | 8.2* | 1.6 | 0.6
O=C(NCc1ccc(F)cc1)C(c1cccnc1)N(C(=O)c1csnn1)c1ccccc1 (configuration not stated) | 3.4 | -0.7 | -0.2 | 9.0* | -4.4 | 0.3
Cc1csc2c(=O)sc(NC(=O)c3ccc(F)cc3Cl)nc12 | 9.8 | 6.4 | -0.7 | 10.7* | -5.7 | -0.3
O=C(Nc1ccc(OC(F)(F)F)cc1)c1cnccn1 | 14.9 | 0.4 | 1.6 | 8.1* | 9.4* | 11.1*
Cc1ccc2nc(-c3ccc(F)cc3)c(Cc3cccc(Cl)c3)n2c1 | . | . | 3.2 | 12.8* | 7.3 | 7.3*
COc1cc(/C=C/C(=O)OCC(=O)Nc2ccc(Cl)cn2)ccc1O | -0.9 | 2.0 | -2.0 | 10.2* | 3.9 | 1.3
Cc1noc(C)c1S(=O)(=O)N(C)C[C@@H]1OCCCC[C@@H](C)Oc2ccc(NC(=O)CCCN(C)C)cc2C(=O)N([C@H](C)CO)C[C@H]1C | . | . | -0.1 | . | . | .
O=C(NN=C1CCCC1)c1cc(O)cc(O)c1 | -3.4 | -1.6 | -4.8 | 3.2 | . | .
Cc1cccnc1NC(=O)c1sc2ccccc2c1Cl | -1.0 | -0.7 | -2.2 | 8.5* | 17.6* | 7.8*

Source: PubChem (several laboratories)
